Screens (PubChem)
Hits are enriched below; roughly 2.8% of the tested compounds scored in any of these assays.
PAFAH2 inh: inhibitors of human PAFAH2; inhibition, % at 3.39 µM; 340,000 tested, 0.99% active; Q99487; recombinant PAFAH2, FP-rhodamine activity probe, fluorescence polarization;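 active = inhibition above the mean over all tested compounds plus 3 SD, cut at about 30% in these data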;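 also: inhibitors block probe labeling of enzyme so polarization drops; 0% = enzyme with DMSO and 100% = wells lacking PAFAH2 protein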
HTRA1 inh: HTRA1 (human) protease inhibition | Q92743 | recombinant HTRA1, FP-rhodamine activity-based probe, fluorescence polarization | inhibition, % at 5.96 µM | 340,000 tested, 0.5% active | AID 504803; in the data active = inhibition above about 36%;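 also: 0% = enzyme with DMSO and 100% = wells lacking enzyme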
ABHD4 inh: inhibits mouse alpha/beta hydrolase domain 4. inhibition, % at 8.92 µM. purified mABHD4, FP-Rh probe fluorescence polarization. 370,000 tested, 0.54% active;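 active = inhibition exceeding the mean over every tested compound plus 3 SD, cut at about 30% in these data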;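 also: 0% = plate median of compound wells and 100% = S159A mutant with DMSO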
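Assay system: mouse ABHD4 enzyme, wild type / Also added: fluorescent activity-based probe FP-Rh / Doses: single nominal dose of 8.92 µM, 0.89% DMSO final / Timing: 45 min compound pre-incubation plus 60 min probe step, 25 °C / Signal: FP readout, ex 525 nm / em 598 nm / Control set: S159A mutant/DMSO as 100%, compound-well median as 0%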
PAFAH1B3 FP inh: blocks human PAF acetylhydrolase 1B catalytic subunit 3 | Q15102 | recombinant PAFAH1B3, FP-rhodamine probe, fluorescence polarization | inhibition, % at 3.39 µM | 340,000 tested, 0.28% active;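 active = inhibition above the screen-wide average of all tested compounds plus 3 SD, cut at about 25% in these data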;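 also: 0% = enzyme with DMSO only and 100% = wells lacking PAFAH1B3 protein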
Target sequence (Q15102 whole entry, looked up): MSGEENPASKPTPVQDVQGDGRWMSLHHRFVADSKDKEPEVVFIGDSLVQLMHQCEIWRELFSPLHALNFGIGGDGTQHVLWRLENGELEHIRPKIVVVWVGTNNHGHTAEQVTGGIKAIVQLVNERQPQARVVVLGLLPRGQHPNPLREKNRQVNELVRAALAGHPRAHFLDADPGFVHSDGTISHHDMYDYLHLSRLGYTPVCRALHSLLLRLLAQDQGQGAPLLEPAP
PAFAH1B2 inh: PAFAH1B2 (human) inhibition | P68402 | recombinant PAFAH1B2, FP-rhodamine activity probe, fluorescence polarization | inhibition, % at 3.39 µM | 340,000 tested, 1.2% active | AID 492953;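 active = inhibition above the mean of all tested compounds plus 3 SD, cut at about 24% in these data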;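 also: 0% = enzyme with DMSO and 100% = wells lacking PAFAH1B2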
pPAFAH inh: pPAFAH (human) enzyme inhibition. Q13093. recombinant pPAFAH, FP-rhodamine probe fluorescence polarization. inhibition, % at 3.39 µM. 330,000 tested, 1.5% active;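 active = inhibition above the mean inhibition across the screen plus 3 SD, cut at about 25% in these data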;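 also: inhibitors block binding of the rhodamine activity-based probe so polarization drops; 0% = enzyme with DMSO and 100% = wells lacking pPAFAH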
Target sequence (Q13093 whole entry, looked up): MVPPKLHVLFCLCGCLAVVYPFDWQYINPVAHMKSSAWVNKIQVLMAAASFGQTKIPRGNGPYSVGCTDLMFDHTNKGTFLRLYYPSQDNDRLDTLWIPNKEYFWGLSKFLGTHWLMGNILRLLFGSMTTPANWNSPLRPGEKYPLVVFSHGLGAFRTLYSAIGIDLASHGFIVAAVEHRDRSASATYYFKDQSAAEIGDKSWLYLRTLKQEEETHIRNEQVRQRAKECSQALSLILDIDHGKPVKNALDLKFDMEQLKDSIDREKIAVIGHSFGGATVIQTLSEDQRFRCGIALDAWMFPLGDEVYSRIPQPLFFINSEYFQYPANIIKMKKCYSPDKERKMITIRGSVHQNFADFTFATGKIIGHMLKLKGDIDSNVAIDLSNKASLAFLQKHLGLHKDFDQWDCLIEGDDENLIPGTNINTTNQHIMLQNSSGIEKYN
PAFAH2 FP conf: confirmation of human PAFAH2 inhibitors | shares compounds with PAFAH2 inh | recombinant PAFAH2, FP-rhodamine activity probe, fluorescence polarization | inhibition, % at 3.39 µM | 2,300 tested, 65% active | AID 493030;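 active = mean inhibition over three repeats above a set limit taken from the earlier primary screen, cut at about 30% in these data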;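 also: inhibitor blocks binding of rhodamine activity probe so polarization falls; 0% = enzyme with DMSO and 100% = wells lacking PAFAH2 protein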
* = called active by the depositor.

`CCCC(=O)Nc1ccc(C(=O)n2ccc(C)n2)cc1` gave PAFAH2 inh 49*, HTRA1 inh 31, ABHD4 inh 4, PAFAH1B3 FP inh -2, PAFAH1B2 inh 4, pPAFAH inh 3 and PAFAH2 FP conf 41*.
O=C(COC(=O)C1=COCCO1)Nc1ccccc1 was read as PAFAH2 inh 79*, HTRA1 inh 3, ABHD4 inh -11, PAFAH1B3 FP inh 1, PAFAH1B2 inh 4, pPAFAH inh 7 and PAFAH2 FP conf 68*.
CC1CCC2(CC1)CCC2NCc1ccc(Cl)cc1 (stereo unspecified) was read as ABHD4 inh 5.
`CC(=O)N1CCc2cc(Br)c(S(=O)(=O)CCC(=O)N3CCN(c4ccccn4)CC3)cc21` gave ABHD4 inh 13.
`Cc1ccc(S(=O)(=O)N(C)C)cc1NC(=O)COC(=O)CC1CCCC1` gave PAFAH2 inh 32*, HTRA1 inh 5, ABHD4 inh 0, PAFAH1B3 FP inh 4, PAFAH1B2 inh 3, pPAFAH inh 11 and PAFAH2 FP conf 27.
COc1ccc(C(=O)OCn2nnc3ccccc3c2=O)cc1OC was read as PAFAH2 inh 36*, HTRA1 inh 0, ABHD4 inh -9, PAFAH1B3 FP inh 5, PAFAH1B2 inh -5, pPAFAH inh 3 and PAFAH2 FP conf 46*.
`COc1ccc2oc(C(=O)OCC(=O)NC3CCCCC3)c(C)c2c1` gave PAFAH2 inh 64*, HTRA1 inh -15, ABHD4 inh -2, PAFAH1B3 FP inh -5, PAFAH1B2 inh 2, pPAFAH inh 14 and PAFAH2 FP conf 57*.
Screening COC[C@H]1O[C@]2(c3ccccc3)CO[C@H]1[C@@H](/C=C/c1ccccc1)C2 returned ABHD4 inh -5.
Screening CCOC(=O)c1c(C)[nH]c(N=Nc2ccc(C)cc2)c1C returned PAFAH2 inh 2, HTRA1 inh -9, ABHD4 inh -2, PAFAH1B3 FP inh 12, PAFAH1B2 inh 1 and pPAFAH inh 2.
For CCCc1cc(=O)oc2cc(C)cc(O)c12 the results were PAFAH2 inh 1, HTRA1 inh -10, ABHD4 inh -12, PAFAH1B3 FP inh 11, PAFAH1B2 inh 7 and pPAFAH inh 6.
Nc1[nH]c(C(=O)c2ccccc2)c(-c2ccc(Cl)cc2Cl)c1C(=O)c1cccs1 was read as ABHD4 inh 0.
`O=C(CS(=O)(=O)Cc1ccccc1)Nc1ccccn1` gave PAFAH2 inh 36*, HTRA1 inh -2, ABHD4 inh -1, PAFAH1B3 FP inh 7, PAFAH1B2 inh -2, pPAFAH inh 20 and PAFAH2 FP conf 28.
For COc1cc(N)c(Cl)cc1C(=O)OCC(=O)NC1CCCC1 the results were PAFAH2 inh 48*, HTRA1 inh -1, ABHD4 inh -8, PAFAH1B3 FP inh 8, PAFAH1B2 inh 7, pPAFAH inh 5 and PAFAH2 FP conf 34*.
CCN(c1ccc(NC(=O)COC(=O)c2ccc(C)c(S(=O)(=O)N3CCOCC3)c2)cc1)C(C)C was read as PAFAH2 inh 39*, HTRA1 inh 7, ABHD4 inh 1, PAFAH1B3 FP inh -3, PAFAH1B2 inh 1, pPAFAH inh 14 and PAFAH2 FP conf 23.
CCOc1ncccc1C(=O)OCC(=O)Nc1ccc(C)c(S(=O)(=O)N2CCOCC2)c1 was read as PAFAH2 inh 75*, HTRA1 inh -8, ABHD4 inh -4, PAFAH1B3 FP inh 9, PAFAH1B2 inh -5, pPAFAH inh 13 and PAFAH2 FP conf 76*.
Screening COc1cc(C(=O)OCc2cccc(S(=O)(=O)N3CCOCC3)c2)ccc1OCC(C)C returned PAFAH2 inh 4, HTRA1 inh -30, ABHD4 inh -12, PAFAH1B3 FP inh -1, PAFAH1B2 inh -4 and pPAFAH inh 19.
Screening O=[N+]([O-])c1ccc(/C=N/Nc2nc(NCc3ccccc3)nc(N3CCOCC3)n2)cc1 returned PAFAH2 inh 6, HTRA1 inh 6, ABHD4 inh 3, PAFAH1B3 FP inh 0, PAFAH1B2 inh 7 and pPAFAH inh -1.
`COc1cc(C(=O)NCC(C)(C)CNC(=O)c2cc(OC)c(OC)c(OC)c2)cc(OC)c1OC` gave PAFAH2 inh 0, HTRA1 inh 1, ABHD4 inh -4, PAFAH1B3 FP inh 1, PAFAH1B2 inh -2 and pPAFAH inh -1.
For O=C(COC(=O)c1cccs1)Nc1ccccc1 the results were PAFAH2 inh 77*, HTRA1 inh 4, ABHD4 inh 4, PAFAH1B3 FP inh 4, PAFAH1B2 inh -5, pPAFAH inh 8 and PAFAH2 FP conf 78*.
Screening O=C1CCC[C@H]2C[C@H](NCc3ccco3)CC[C@]23CCCN13 returned ABHD4 inh 0.
CCN(c1ccc(NC(=O)COC(=O)/C=C/c2cccs2)cc1)C(C)C was read as PAFAH2 inh 42*, HTRA1 inh 6, ABHD4 inh 7, PAFAH1B3 FP inh 3, PAFAH1B2 inh 3, pPAFAH inh 10 and PAFAH2 FP conf 24.
`Cc1ccc(/C=C(\C#N)C(=O)NCC2CCCO2)o1` (stereo unspecified) gave PAFAH2 inh -4, HTRA1 inh 3, ABHD4 inh -4, PAFAH1B3 FP inh 13, PAFAH1B2 inh -4 and pPAFAH inh -6.
Screening Cc1ccc(NC(=O)COC(=O)/C=C/c2cccs2)cc1 returned PAFAH2 inh 80*, HTRA1 inh 2, ABHD4 inh 3, PAFAH1B3 FP inh -4, PAFAH1B2 inh -3, pPAFAH inh 6 and PAFAH2 FP conf 73*.
For COc1cc(C(=O)OCC(=O)Nc2cccc(S(=O)(=O)N3CCOCC3)c2)ccc1OCC(C)C the results were PAFAH2 inh 46*, HTRA1 inh -1, ABHD4 inh 2, PAFAH1B3 FP inh 5, PAFAH1B2 inh -3, pPAFAH inh 4 and PAFAH2 FP conf 44*.
`COC(=O)c1cc(-c2ccc(OC)c(OC)c2)c(=O)n2c1CCC2` gave ABHD4 inh -1.
Screening CCN(CC)c1ccc(NC(=O)CSc2nc3ccccc3c(=O)n2-c2ccc(C)cc2)cc1 returned ABHD4 inh 9.
Screening COc1cc(/C=C2\N=C(c3ccccc3)OC2=O)ccc1OCc1c(C)no[n+]1[O-] returned PAFAH2 inh 1, HTRA1 inh 4, ABHD4 inh 4, PAFAH1B3 FP inh -1, PAFAH1B2 inh 3 and pPAFAH inh 4.
Screening O=C(NCCc1nc2ccccc2n1CCOc1cc(F)ccc1F)C1CCCCC1 returned ABHD4 inh -7.
